The source made the active and inactive calls. The calls are words filed in the database; no cut-off is given here.

The results in this text go back to ChEMBL document CHEMBL4376838, “Discovery of Novel Celastrol Derivatives as Hsp90-Cdc37 Interaction Disruptors with Antitumor Activity” (J Med Chem, 2019).

In assay [1] the test system is A549. The assay is described as follows: Antiproliferative activity against human A549 cells assessed as inhibition of cell growth incubated for 48 hrs by MTT assay. It is filed as functional, cell-based. The following applies: A549, 48 h. The procedure, abridged:
(§1)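 MTT read-out. Cells seeded at 5.0 × 10⁴ cells/ml and cultured 24 h, then exposed to the drug over a range of concentrations for 48 h, with matching DMSO as control. MTT (5 mg/ml) added for 4 h, supernatant removed, formazan dissolved in DMSO, OD read at 570 nm. Run in triplicate, mean ± SD (n = 3).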
In general terms: Tetrazolium dyes change colour on reduction, which living cells bring about.

The test system of a further assay is HOS. The assay is described as follows: Antiproliferative activity against human HOS cells assessed as inhibition of cell growth incubated for 48 hrs by MTT assay. It is filed as functional, cell-based. The procedure, abridged:
as §1

Assay [2] concerns the target Heat shock protein HSP 90-alpha (Homo sapiens) (UniProt P07900). The assay is described as follows: Inhibition of ATP binding to human HSP90 alpha at 5 to 10 uM preincubated for 30 mins followed by gamma phosphate-linked ATP sepharose addition and measured after 30 mins by ATP-binding sepharose assay based western blot analysis. The procedure, abridged:
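Purified human Hsp90α incubated on ice 30 min with compound or DMSO in 10 mM Tris-HCl pH 7.5, 50 mM KCl, 5 mM MgCl2, 2 mM DTT, 20 mM Na2MoO4, 0.01% NP-40. γ-phosphate-linked ATP-Sepharose then added, 30 min at 37 °C with frequent mixing. Resin washed and pelleted, bound Hsp90α detected by SDS-PAGE/Western blot.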
In general terms: In western blotting, separated proteins are transferred to a membrane and probed.

The target of assay [3] is T1, Hsp90 co-chaperone Cdc37 (Homo sapiens) (UniProt Q16543).
T1 sequence (whole entry): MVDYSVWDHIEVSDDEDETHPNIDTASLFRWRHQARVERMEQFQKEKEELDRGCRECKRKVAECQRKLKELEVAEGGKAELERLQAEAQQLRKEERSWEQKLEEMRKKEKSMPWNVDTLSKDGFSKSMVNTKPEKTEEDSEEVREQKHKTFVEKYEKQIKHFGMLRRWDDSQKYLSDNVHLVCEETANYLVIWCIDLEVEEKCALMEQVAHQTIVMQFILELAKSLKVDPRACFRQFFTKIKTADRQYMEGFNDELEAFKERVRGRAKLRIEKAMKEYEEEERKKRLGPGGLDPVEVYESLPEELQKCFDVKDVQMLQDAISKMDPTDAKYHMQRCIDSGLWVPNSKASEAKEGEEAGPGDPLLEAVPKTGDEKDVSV
The assay is described as follows: Binding affinity to full length CDC37 (unknown origin) assessed as reduction in absorption at 440 nm reaching equilibrium within 15 mins at 100 uM by UV absorption analysis. The following applies: in the assay text read “within 5 mins” for “within 15 mins”. An outline of the steps:
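Compound (100 μM) mixed with GSH (100 μM), Cdc37 (1.5 μM) or Hsp90 (1.5 μM) in PBS containing 1% DMSO, incubated at 37 °C for 0, 5, 15 and 30 min. UV spectra scanned 200-500 nm, with absorbance at 440 nm compared against the 0 min value (A/A0). Mean ± SD, n = 3.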

For assay [4], the system named is A549. The assay is described as follows: Antiproliferative activity against human A549 cells assessed as inhibition of cell growth at 0.5 uM incubated for 48 hrs in presence of methyl thioglycolate by MTT assay relative to control. The conditions noted are these: A549, 48 h, read-out: GI. It is filed as functional.
Assay [5] has as its target T1, Hsp90 co-chaperone Cdc37 (Homo sapiens). The assay is described as follows: Binding affinity to Cdc37 in human A549 cells assessed as inhibition of HSP90-Cdc37 interaction by measuring decrease in Akt phosphorylation level incubated for 12 hrs by Western blot analysis. It is filed as cell-based. The procedure, abridged:
(§2)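 A549 cells (5×10^5 per 6 cm dish) were allowed to settle 12 h, then treated with DMSO or compound at the indicated concentrations for 12 h. Lysates were adjusted to 3 mg/ml protein by BCA and resolved on 10% SDS-PAGE, then Western blotted. β-actin or Hsp90 served as the loading control. Three separate experiments, mean ± SD.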

Assay [6] shares this target. The assay is described as follows: Binding affinity to Cdc37 in human A549 cells assessed as inhibition of HSP90-Cdc37 interaction by measuring decrease in CDK4 protein level incubated for 12 hrs by Western blot analysis. It is filed as cell-based. The procedure, abridged: as §2
Assay [7] has as its system A549. The assay is described as follows: Induction of mitochondrial membrane potential loss in human A549 cells assessed as cells with depolarized mitochondria by measuring increase in J-monomer green fluorescence intensity at 0.2 uM incubated for 24 hrs by JC1 staining based fluorescence microscopic method (reference value: 1.5%). It is filed as functional.
Assay [8] concerns A549. The assay is described as follows: Induction of apoptosis in human A549 cells assessed as early apoptotic cells at 0.3 uM incubated for 48 hrs by Annexin V-FITC and PI staining based flow cytometric analysis (reference value: 0.5%). It is filed as functional.
Assay [9] has as its system A549. The assay is described as follows: Induction of apoptosis in human A549 cells assessed as late apoptotic cells at 0.3 uM incubated for 48 hrs by Annexin V-FITC and PI staining based flow cytometric analysis (reference value: 3.0%). It is filed as functional. For orientation: Flow cytometry measures light scatter and fluorescence of single cells or particles in a stream.

The subject of assay [10] is A549. The assay is described as follows: Induction of apoptosis in human A549 cells assessed as late apoptotic cells at 0.6 uM incubated for 48 hrs by Annexin V-FITC and PI staining based flow cytometric analysis (reference value: 3.0%). It is filed as functional.
Assay [11] concerns A549. The assay is described as follows: Induction of apoptosis in human A549 cells assessed as necrotic cells at 0.6 uM incubated for 48 hrs by Annexin V-FITC and PI staining based flow cytometric analysis (reference value: 1.0%). It is filed as functional.
Assay [12] concerns A549. The assay is described as follows: Induction of apoptosis in human A549 cells assessed as viable cells at 1.2 uM incubated for 48 hrs by Annexin V-FITC and PI staining based flow cytometric analysis (reference value: 95.5%). The conditions noted are these: A549, 48 h, read-out: Activity. It is filed as functional. The procedure, abridged:
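A549 cells (4×10^5 per 6 cm dish) cultured 24 h, then treated 48 h with compound or DMSO. Cells gently harvested, washed twice in cold PBS, resuspended in binding buffer with Annexin V and PI, stained 15 min at room temperature in the dark, analysed by flow cytometry. Mean ± SD, n = 3.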

Assay [13] deals with A549. The assay is described as follows: Induction of cell cycle arrest in human A549 cells assessed as accumulation at G2 phase at 0.4 uM incubated for 24 hrs by PI staining based flow cytometric analysis (reference value: 19.37%). It is filed as functional. The procedure, abridged: (§3)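 A549 cells (4×10^5 per 6 cm dish) were grown 24 h, then exposed to compound (0.2, 0.4, 0.8 μM) or DMSO for 24 h. Cells fixed in 75% ethanol at −20 °C for at least 12 h, treated with RNase A at 37 °C for 30 min, then stained with PI for 15 min in the dark. Analysed by flow cytometry, mean ± SD, n = 3.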

Assay [14] concerns A549. The assay is described as follows: Induction of cell cycle arrest in human A549 cells assessed as accumulation at G1 phase at 0.8 uM incubated for 24 hrs by PI staining based flow cytometric analysis (reference value: 60.14%). It is filed as functional. The procedure, abridged: as §3
Assay [15] has as its system A549. The assay is described as follows: Induction of cell cycle arrest in human A549 cells assessed as accumulation at G2 phase at 0.8 uM incubated for 24 hrs by PI staining based flow cytometric analysis (reference value: 19.37%). It is filed as functional. The procedure, abridged:
as §3

A short description of assay [16]: Binding affinity to DTT in DMSO-d6 with retention of CA moiety at 0.02 mmol incubated for 20 mins in ultrasound by 1H NMR-spectroscopic analysis.
Assay [17] relates to A549. The assay is described as follows: Antiproliferative activity against human A549 cells assessed as inhibition of cell growth at 0.5 uM incubated for 48 hrs by MTT assay relative to control. The conditions noted are these: A549, 48 h, read-out: GI. It is filed as functional.

What is called IC50 is the concentration needed to halve the response being measured. In the case of `CC1=C(O)C(=O)C=C2C1=CC=C1[C@@]2(C)CC[C@@]2(C)[C@@H]3C[C@](C)(C(=O)OCCCOC(=O)/C=C(\C#N)c4ccc(F)cc4)CC[C@]3(C)CC[C@]12C`, the results for the IC50 in the assay on A549 [1] and in the assay with HOS were 410 nM and 900 nM, respectively. Also, the inhibition result in assay [2] is “inactive”. Besides, the result in assay [3] and in assay [16] was Active. Further, the inhibition of growth at 0.5 µM in the assay on A549 [4] is 68.3%; in the assay on A549 [17], 65.1%. Also, the inhibition result in assay [5] and in assay [6] was “Dose-dependent effect” throughout. For the same molecule, the Activity with A549 [7] amounted to 15.7%; with A549 [8] it was 2.2%; in the assay on A549 [9], 9.3%; in the assay with A549 [10], 16.9%; in the assay with A549 [11], 6%; in the assay with A549 [13], 16%. Further, the Activity came to 70.49% in the assay on A549 [14] and 15.55% in the assay on A549 [15]. Moreover, the viability at 1.2 µM with A549 [12] was 59.2%.
